The structures appear in SMILES notation. ≈ marks a conversion by molar mass, not a printed value. Calls of active or inactive are those of the source. The calls are words filed in the database; no cut-off is given here.

Data set [1] concerns the target T1, Free fatty acid receptor 4 (Homo sapiens, UniProt Q5NUL3).
T1 sequence (Q5NUL3 whole entry): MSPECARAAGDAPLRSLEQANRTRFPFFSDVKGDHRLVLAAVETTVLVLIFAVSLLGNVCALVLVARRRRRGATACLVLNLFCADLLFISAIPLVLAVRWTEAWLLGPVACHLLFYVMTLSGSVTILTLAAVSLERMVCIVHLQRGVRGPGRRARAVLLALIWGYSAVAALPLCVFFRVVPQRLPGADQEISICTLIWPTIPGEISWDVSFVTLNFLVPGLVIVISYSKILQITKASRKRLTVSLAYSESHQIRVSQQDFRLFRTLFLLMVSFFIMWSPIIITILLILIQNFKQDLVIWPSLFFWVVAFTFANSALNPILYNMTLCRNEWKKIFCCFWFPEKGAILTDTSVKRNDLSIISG
In words: Agonist activity at human C-terminal YFP-tagged FFA4 receptor expressed in HEK293 cells incubated for 5 mins by BRET based beta-arrestin 2 recruitment assay. The data set is classed as cell-based. The procedure, abridged:
(§1)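 Human FFA4 counter-screen using a β-arrestin mobilization read-out. Efficacy is expressed relative to a reference alkyne FFA1 agonist tested at 10 μM.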
(In general: In BRET a luciferase serves as donor, and the signal depends on an acceptor being close.)

Data set [2] concerns the target T2, Free fatty acid receptor 1 (Homo sapiens, UniProt O14842). In words: Agonist activity at human FFA1 receptor expressed in human 1321N1 cells measured for 50 intervals of 0.4 secs by calcium mobilization assay. The format is functional, cell-based. The procedure, abridged: (§2)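 Ca²⁺ read-out at human FFA1. Efficacy is expressed relative to TUG-20 (3-(4-(benzyloxy)phenyl)propanoic acid).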
Background: Calcium flux is commonly read through the fluorescence of an indicator in the cells.

The target of data set [3] is T2, Free fatty acid receptor 1. In words: Agonist activity at human FFA1 receptor expressed in human 1321N1 cells measured for 50 intervals of 0.4 secs by calcium mobilization assay relative to TUG-20. The format is functional, cell-based. The procedure, abridged:
as §2

Data set [4] addresses T3, Free fatty acid receptor 4 (Homo sapiens) (UniProt Q5NUL3).
T3 sequence (whole entry): T1 sequence (Q5NUL3 whole entry)
In words: Agonist activity at human C-terminal YFP-tagged FFA4 receptor expressed in HEK293 cells incubated for 5 mins by BRET based beta-arrestin 2 recruitment assay relative to TUG-424. The data set is classed as cell-based. In short, it runs like this:
as §1

Data set [5] can be described thus: Drug metabolism in human liver microsomes assessed as cytochrome P450-mediated compound oxidation by measuring drug recovery after 1 hr by HPLC analysis. The following applies: read-out: Drug recovery. The format is ADME.
Data set [6] in a line: Cmax in C57BL/6 mouse plasma at 10 mg/kg, po. The format is ADME, organism-based. Details: dose 10 mg/kg, route oral.
The test system of data set [7] is Mus musculus. In words: Clearance in C57BL/6 mouse plasma at 10 mg/kg, po. The data set is classed as ADME, organism-based. To be noted: in vivo.
Data set [8] in a line: Ratio of Cmax in C57BL/6 mouse plasma to EC50 for human FFA1 receptor expressed in human 1321N1 cells.
Data set [9] is described as follows: Aqueous kinetic solubility in phosphate buffered saline at 200 uM by turbidimetric assay. To be noted: read-out: Kinetic_solubility. The format is physicochemical.
The nature of data set [10]: Half life in C57BL/6 mouse plasma at 10 mg/kg, po. The format is ADME, organism-based.
Data set [11] relates to Mus musculus. In words: Antidiabetic activity in C57BL/6 mouse assessed as reduction in plasma glucose level at 10 mg/kg administered 15 mins through oral gavage prior to glucose challenge measured after 30 to 120 mins by OGTT. The format is functional, organism-based.
The nature of data set [12]: Tmax in C57BL/6 mouse plasma at 10 mg/kg, po. The data set is classed as ADME, organism-based.
The nature of data set [13]: Chemical stability in 0.1 M phosphate buffered saline assessed as drug recovery at 37 degC after 24 hrs. The data set is classed as physicochemical. The following applies: read-out: Drug recovery.
In data set [14] the target is T2, Free fatty acid receptor 1. In words: Potency index, ratio of alpha-linolenic acid EC50 to compound EC50 for human FFA1 receptor expressed in human 1321N1 cells. The data set is classed as cell-based.
Data set [15] in a line: Chemical stability in fasted state simulated gastric fluid assessed as drug recovery at 37 degC after 2 hrs. The data set is classed as physicochemical. To be noted: read-out: Drug recovery.
For data set [16], the system named is Mus musculus. In words: Antidiabetic activity in C57BL/6 mouse assessed as increase in plasma insulin level at 10 mg/kg administered 15 mins through oral gavage prior to glucose challenge measured after 30 mins by ELISA. The data set is classed as functional, organism-based.
Data set [17] in a line: Lipophilicity, log D of compound at pH 7.4. The data set is classed as physicochemical. To be noted: buffer.
Data set [18] is described as follows: AUC (0 to infinity) in C57BL/6 mouse plasma at 10 mg/kg, po. The format is ADME, organism-based. Details: dose 10 mg/kg, route oral, time infinity.
Data set [19] can be described thus: Chemical stability in fasted state simulated intestinal fluid assessed as drug recovery at 37 degC after 2 hrs. To be noted: read-out: Drug recovery. The format is physicochemical.
Data set [20] in a line: Chemical stability in fed state simulated intestinal fluid assessed as drug recovery at 37 degC after 2 hrs. To be noted: read-out: Drug recovery. The format is physicochemical.

T2 sequence (O14842 whole entry): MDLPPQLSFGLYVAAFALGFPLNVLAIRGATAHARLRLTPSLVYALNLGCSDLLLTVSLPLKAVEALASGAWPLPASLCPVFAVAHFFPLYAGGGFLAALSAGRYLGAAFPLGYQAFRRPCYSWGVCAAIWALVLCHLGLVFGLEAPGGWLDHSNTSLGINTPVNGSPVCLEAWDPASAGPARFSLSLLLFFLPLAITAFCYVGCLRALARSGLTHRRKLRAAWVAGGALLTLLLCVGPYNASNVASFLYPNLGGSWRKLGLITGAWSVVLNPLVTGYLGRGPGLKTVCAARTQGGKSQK

Turning to `O=C(O)CCc1ccc(C#CCCc2ccccc2)cc1`, the results for the EC50 in data set [1] and in data set [2] (read-out: pEC50 (converted)) were 4.79 µM and 1.82 µM, respectively. In addition, the Efficacy in data set [3] was 128%; in data set [4], 102%.
On the same counts, the results for `C/C=C/C#Cc1ccc(CCC(=O)O)c(F)c1` are 34.7 µM, 0.209 µM, 97% and 38%.
Take `O=C(O)CCc1ccc(C#CC2=CCCCC2)cc1`: the EC50 in data set [1] is above 100 µM; in data set [2] (read-out: pEC50 (converted)), 0.2 µM. The Efficacy in [3] worked out at 100%.
Taken in the same sequence, the figures for `O=C(O)CCc1ccc(C#CC2CC2)cc1` were above 100 µM, 5.01 µM and 128%.
As for `C/C=C\C#Cc1ccc(CCC(=O)O)c(F)c1`, the results for the EC50 in data set [1] and in data set [2] (read-out: pEC50 (converted)) were 17.8 µM and 0.0479 µM, respectively. Also, the Efficacy in data set [3] turned out to be 91%; in data set [4], 49%.
`C#Cc1ccc(CCC(=O)O)cc1`: the EC50 in [1] and in data set [2] (read-out: pEC50 (converted)) was above 100 µM in each case.
As for `O=C(O)CCc1ccc(C#CC2CCCC2)cc1`, the EC50 was 33.9 µM in data set [1] and 0.49 µM in data set [2] (read-out: pEC50 (converted)). The Efficacy in data set [3] is 94%; in data set [4], 105%.
On to `C/C=C(\C)C#Cc1ccc(CCC(=O)O)c(F)c1`, for which the EC50 in [1] is 26.3 µM. For the same molecule, the Efficacy in data set [3] was determined as 97%; in data set [4] it was 89%.
For the molecule `CC(C)=C(C)C#Cc1ccc(CCC(=O)O)cc1`, the figures for the EC50 in data set [1] and in [2] (read-out: pEC50 (converted)) were 7.59 µM and 0.0832 µM, respectively. The Efficacy in data set [3] was 105%; in [4], 102%.
In data set [1], `C=C(C)C#Cc1ccc(CCC(=O)O)c(F)c1` had an EC50 above 100 µM. In data set [3], the Efficacy amounted to 106%.
As a reminder, the pEC50 is −log10 of the EC50, conventionally taken in molar units. In data set [1], `O=C(O)CCc1ccc(C#CC2(O)CCCCC2)cc1` showed an EC50 above 100 µM. The pEC50 in data set [2] (1321-n1) is below 4.
Turning to `O=C(O)CCc1ccc(C#CCc2ccccc2)cc1`, the EC50 is 10.5 µM in data set [1] and 0.389 µM in data set [2] (read-out: pEC50 (converted)). Moreover, the Efficacy in data set [3] stood at 103%; in [4] it was 113%.
Regarding `COc1ccc(CCN(C)CCCC(C#N)(c2ccc(OC)c(OC)c2)C(C)C)cc1OC` (centres undefined), the remaining at 1 h in data set [5] was determined as 23%.
`C/C(C#Cc1ccc(CCC(=O)O)c(F)c1)=C/CO` showed an EC50 in [1] above 100 µM. Further, the Efficacy in [3] was determined as 105%.
Usually Cmax stands for the peak of the concentration-time curve. For orientation: half-life means how long it takes for the measured level to halve. A high value points to slow decline. In general, Tmax refers to the time at which the peak concentration occurs. As usually defined, the logD is the decadic logarithm of the distribution of all forms, ionised or not, between an organic phase and buffer at a given pH. Low readings indicate lower lipophilicity, high ones higher lipophilicity. As a reminder, the AUC(0-inf) is total exposure, with the tail of the curve extrapolated. `C/C=C(/C)C#Cc1ccc(CCC(=O)O)c(F)c1` yielded a Cmax in data set [6] of 44.7 µM. The EC50 in data set [1] was 20 µM; in [2] (read-out: EC50) it was 0.02 µM. Besides, in the data set on Mus musculus [7], the clearance turned out to be 0.49 mL/min/kg. Further, the Ratio in data set [8] is listed as above 1000. Further, in [9], the solubility kinetic at 200 µM amounted to 191 µM (≈ 47 µg/mL). The molecule further had a half-life in data set [10] of 99 min. In addition, the Efficacy was 103% in data set [3] and 101% in data set [4]. The outcome with Mus musculus [11] and in the data set on Mus musculus [16] was Active. Further, the time of peak concentration (Tmax) in data set [12] was 15 min. For the same molecule, in data set [13], the remaining at 24 h is 100%. The Ratio EC50 in [14] amounted to 100. The remaining at 2 h in [15] is 84%; in [19], 100%; in [20], 95%. Moreover, in data set [17], the pH-dependent lipophilicity (logD) amounted to 1.79. This molecule also gave a total exposure AUC(0-inf) in [18] of 138 µM·h. In addition, the remaining at 1 h in data set [5] worked out at 38%.
As to `CC/C=C\C/C=C\C/C=C\CCCCCCCC(=O)O` [LINOLENIC ACID], the EC50 in data set [2] (read-out: EC50) worked out at 3 µM.
In the case of `O=C(O)CCc1ccc(C#CC2CCCCC2)cc1`, the EC50 in data set [1] is 9.55 µM; in [2] (read-out: pEC50 (converted)), 0.513 µM. For the same molecule, the figures for the Efficacy in [3] and in data set [4] were 98% and 118%, respectively.
For `C=C(C)C#Cc1ccc(CCC(=O)O)cc1`, the results for the EC50 in data set [1] and in data set [2] (read-out: pEC50 (converted)) were above 100 µM and 0.417 µM, respectively. In addition, the Efficacy in [3] came to 108%.
With `CCCCCCCC#Cc1ccc(CCC(=O)O)cc1`, the values for the EC50 in data set [1] and in data set [2] (read-out: pEC50 (converted)) were 4.07 µM and 1.45 µM, respectively. Besides, the results for the Efficacy in data set [3] and in data set [4] were 84% and 102%, respectively.

Values taken from ChEMBL document CHEMBL3785041, “Discovery of a Potent Free Fatty Acid 1 Receptor Agonist with Low Lipophilicity, Low Polar Surface Area, and Robust in Vivo Efficacy” (J Med Chem, 2016).
